Assay results reported in ChEMBL document CHEMBL1800030, “Synthesis and biological evaluation of anilino substituted pyrimidine linked pyrrolobenzodiazepines as potential anticancer agents” (Bioorg Med Chem Lett, 2010).
Calls of active or inactive are those of the source.

Assays:
[1] = tested on: A-375; assay: Cell cycle arrest in human A375 cells assessed as accumulation at S phase at 4 uM after 24 hrs by propidium iodide staining based FACS analysis (reference value: 12.04 to 15.67%); type: functional
[2] = tested on: A-375; assay: Cell cycle arrest in human A375 cells assessed as accumulation at G0/G1 phase at 4 uM after 24 hrs by propidium iodide staining based FACS analysis (reference value: 64.7 to 66.26%); type: functional
[3] = tested on: A-375; assay: Cell cycle arrest in human A375 cells assessed as accumulation at G2/M phase at 4 uM after 24 hrs by propidium iodide staining based FACS analysis (reference value: 17.65 to 23.26%); type: functional
[4] = tested on: A-375; assay: Induction of apoptosis in human A375 cells at 4 uM after 24 hrs by FACS analysis (reference value: 5.61%); type: functional
[5] = Cytotoxicity against human Gurav cells after 48 hrs by SRB assay; type: functional
In short: (§1)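 Cells from human breast, oral, ovary, colon, lung, prostate and cervix cancer lines were tested by sulforhodamine B assay. GI50 is 50% growth inhibition, given as mean ± SEM of three determinations. Activity cutoff was GI50 ≤10^-5 M. Adriamycin served as positive control.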

[6] = tested on: Nucleic Acid; assay: Inhibition of BamH1-induced DNA cleavage activity in Escherichia coli pBR322 at 8 uM after 24 hrs by agarose gel electrophoresis; type: nucleic-acid assay
In short: (§2)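 pBR322 plasmid DNA was incubated with compound at 2–32 µM and then digested with BamHI. Restriction-digestion inhibition was judged against cut (BamHI, no compound) and uncut vector lanes.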

[7] = tested on: A-375; assay: Cytotoxicity against human A375 cells assessed as cell viability at 4 uM after 24 hrs by real time cell analyzer; type: functional; conditions: A-375, 24 h, read-out: Activity
In short: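 A375 cell viability was measured after exposure to compound at 4 µM, with percent viability reported.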

[8] = tested on: Nucleic Acid; assay: Binding affinity to calf thymus DNA assessed as change in melting temperature at compound to DNA molar ratio of 1:5 at pH 7 after 18 hrs at 37 degC by thermal denaturation assay; type: nucleic-acid assay; conditions: Bos taurus
[9] = tested on: A-375; assay: Induction of mitochondrial dysfunction in human A375 cells assessed as increase in cytosolic cytochrome c level at 4 uM after 24 hrs by Western blot analysis; type: functional, cell-based
In short: (§3)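 A375 cells were treated at 4 µM for 24 h, then p53 or cytosolic cytochrome c levels were measured by Western blot. β-Actin served as loading control. Controls were untreated cells and untreated cells plus DMSO.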

[10] = tested on: PC-3; assay: Cytotoxicity against human PC3 cells after 48 hrs by SRB assay; type: functional; conditions: PC-3, 48 h; in short: as §1
[11] = tested on: SiHa; assay: Cytotoxicity against human SiHa cells after 48 hrs by SRB assay; type: functional; in short: as §1
[12] = Cytotoxicity against human DWD cells after 48 hrs by SRB assay; type: functional; in short: as §1
[13] = tested on: A-375; assay: Induction of apoptosis in human A375 cells assessed as PARP cleavage at 4 uM after 24 hrs by Western blot analysis
[14] = tested on: KB; assay: Cytotoxicity against human KB cells after 48 hrs by SRB assay; type: functional; in short: as §1
[15] = tested on: A-375; assay: Cytotoxicity against human A375 cells after 24 hrs by MTT assay; type: functional, cell-based; conditions: A-375, 24 h
In short: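 MTT proliferation assay on A375 cells, with the IC50 derived from it.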

[16] = tested on: ZR-75-1; assay: Cytotoxicity against human ZR-75-1 cells after 48 hrs by SRB assay; type: functional; conditions: ZR-75-1, 48 h; in short: as §1
[17] = tested on: A2780; assay: Cytotoxicity against human A2780 cells after 48 hrs by SRB assay; type: functional; conditions: A2780, 48 h; in short: as §1
[18] = tested on: HOP-62; assay: Cytotoxicity against human HOP62 cells after 48 hrs by SRB assay; type: functional; conditions: HOP-62, 48 h; in short: as §1
[19] = tested on: MCF7; assay: Cytotoxicity against human MCF7 cells after 48 hrs by SRB assay; type: functional; conditions: MCF7, 48 h; in short: as §1
[20] = tested on: Nucleic Acid; assay: Inhibition of BamH1-induced DNA cleavage activity in Escherichia coli pBR322 at 4 uM after 24 hrs by agarose gel electrophoresis; type: nucleic-acid assay; in short: as §2
[21] = tested on: A-375; assay: Upregulation of p53 gene expression in human A375 cells at 4 uM after 24 hrs by Western blot analysis; type: functional, cell-based; in short: as §3
[22] = tested on: A549; assay: Cytotoxicity against human A549 cells after 48 hrs by SRB assay; type: functional; conditions: A549, 48 h; in short: as §1
[23] = tested on: COLO 205; assay: Cytotoxicity against human COLO205 cells after 48 hrs by SRB assay; type: functional; conditions: COLO 205, 48 h; in short: as §1
[24] = tested on: Nucleic Acid; assay: Inhibition of BamH1-induced DNA cleavage activity in Escherichia coli pBR322 at 16 uM after 24 hrs by agarose gel electrophoresis; type: nucleic-acid assay
In short: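 RED100 restriction-digestion assay: pBR322 vector DNA incubated with compound at 2, 4, 8, 16 and 32 µM, then digested with BamHI. Lanes are compared with uncut vector and with vector cut by BamHI without compound. DNA binding is read as inhibition of BamHI cleavage.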

| SMILES | Activity [1] [%] | Activity [2] [%] | Activity [3] [%] | Activity [4] [%] | GI50 [5] [nM] | viability at 4 µM [7] [%] | ΔTm [8] [°C] | Activity [9] | GI50 [10] [nM] | GI50 [11] [nM] | GI50 [12] [nM] | Activity [13] | GI50 [14] [nM] | IC50 [15] [nM] | GI50 [16] [nM] | GI50 [17] [nM] | GI50 [18] [nM] | GI50 [19] [nM] | GI50 [22] [nM] | GI50 [23] [nM] | other results |
| --- | --- | --- | --- | --- | --- | --- | --- | --- | --- | --- | --- | --- | --- | --- | --- | --- | --- | --- | --- | --- | --- |
| Cc1ccc(NC(=O)c2ccc(CBr)cc2)cc1Nc1nccc(-c2cccnc2)n1 | 11 | 68 | 21 | – | – | – | – | – | – | – | – | – | – | – | – | – | – | – | – | – | – |
| COc1cc2c(cc1OCc1ccc(C(=O)Nc3ccc(C)c(Nc4nccc(-c5cccnc5)n4)c3)cc1)N=C[C@@H]1C[C@H](F)CN1C2=O | 0.2 | 98.44 | 0.16 | 83.86 | 130 | 33.7 | 7.1 | Active | 140 | 120 | 140 | Active | 120 | 160 | 150 | 130 | 150 | < 100 | 160 | < 100 | inhibition [6]: Active; inhibition [20]: inactive; Activity [21]: Active |
| COc1cc2c(cc1OCc1ccc(C(=O)Nc3ccc(C)c(Nc4nccc(-c5cccnc5)n4)c3)cc1)N=C[C@@H]1CCCN1C2=O | 13.55 | 80.98 | 5.67 | 49.7 | < 100 | 48 | 6.8 | Active | 150 | 170 | 130 | Active | 140 | 1100 | 160 | 130 | 170 | 140 | 140 | 120 | inhibition [6]: Active; inhibition [20]: inactive; Activity [21]: Active |
| COc1cc2c(cc1OCCCCC(=O)Nc1ccc(C)c(Nc3nccc(-c4cccnc4)n3)c1)N=C[C@@H]1CCCN1C2=O | 13.98 | 80.98 | 6.47 | 41.59 | < 100 | 72 | 2.1 | Active | 2030 | 2200 | 2500 | Active | 180 | 5500 | 170 | 2400 | 160 | 170 | 2300 | 2300 | inhibition [20]: inactive; Activity [21]: Active |
| COc1cc2c(cc1OCCCCC(=O)Nc1ccc(C)c(Nc3nccc(-c4cc(OC)c(OC)c(OC)c4)n3)c1)N=C[C@@H]1C[C@H](F)CN1C2=O | 17.19 | 76.76 | 6.04 | 36.15 | 150 | 64.9 | 2.5 | Active | 170 | 1800 | 180 | Active | 170 | 5600 | 2700 | 180 | 120 | 160 | 2500 | 2100 | inhibition [20]: inactive; Activity [21]: Active |
| COc1cc2c(cc1O)N=C[C@@H]1CCCN1C2=O | – | – | – | – | 160 | – | 0.7 | – | 200 | 170 | – | – | 170 | – | – | 140 | 150 | 170 | 160 | 110 | inhibition [24]: Active |
| COc1cccc2c1C(=O)c1c(O)c3c(c(O)c1C2=O)C[C@@](O)(C(=O)CO)C[C@@H]3O[C@H]1C[C@H](N)[C@H](O)[C@H](C)O1 [DOXORUBICIN] | – | – | – | – | 120 | – | – | – | 170 | 2100 | < 100 | – | 110 | – | 130 | < 100 | 140 | < 100 | 150 | < 100 | – |
| COc1cc2c(cc1OCCCCC(=O)Nc1ccc(C)c(Nc3nccc(-c4cc(OC)c(OC)c(OC)c4)n3)c1)N=C[C@@H]1CCCN1C2=O | – | – | – | – | 2000 | – | 1.4 | – | 1800 | 1800 | 1800 | – | 170 | – | 2600 | 180 | 2400 | 2000 | 2300 | 2300 | – |
